Compounds with a hit are over-represented: about 3.8% of the library has one in this group of screens.
KCNQ1 inh = human KCNQ1 channel inhibition; P51787; B-score at 10 µM; CHO-K1 KCNQ1, FluxOR thallium flux fluorescence; active compounds read high; 310,000 compounds, 1.3% hits;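 active = compounds whose thallium flux B-score, printed positive for inhibition, exceeds three library SD while starting fluorescence stays within three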;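 note: channel opened by potassium depolarization with thallium stimulus after 20 min compound exposure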
Kir21 block = blocks the mouse Kir2.1 inward-rectifier potassium channel. B-score at 10 µM. AID 1672. HEK293-Kir2.1, FluxOR thallium flux fluorescence; active compounds read low. 310,000 compounds, 0.85% hits. P35561;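 active = fluorescence ratio B-score at or below minus 3 SD of library scores, with starting-brightness B-score within 2 SD, cut at about -4.2 in these data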;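 note: channel flux triggered by added potassium and thallium sulfate stimulus; B-score of peak minus minimum fluorescence over baseline after thallium stimulus; more negative B-score means stronger Kir2.1 block with less thallium influx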
Target sequence (P35561 whole entry, looked up): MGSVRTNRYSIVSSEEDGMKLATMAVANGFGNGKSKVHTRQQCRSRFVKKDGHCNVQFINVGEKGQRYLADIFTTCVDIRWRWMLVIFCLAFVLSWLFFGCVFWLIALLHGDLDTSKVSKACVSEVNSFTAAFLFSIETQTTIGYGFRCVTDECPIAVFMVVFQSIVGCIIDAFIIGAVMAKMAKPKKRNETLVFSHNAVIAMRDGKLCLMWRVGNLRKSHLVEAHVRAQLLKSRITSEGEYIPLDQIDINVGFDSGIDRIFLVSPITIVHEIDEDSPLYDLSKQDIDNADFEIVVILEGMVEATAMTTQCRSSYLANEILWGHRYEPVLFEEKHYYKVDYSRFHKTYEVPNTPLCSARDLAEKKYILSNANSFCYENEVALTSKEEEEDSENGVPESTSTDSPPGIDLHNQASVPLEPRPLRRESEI
hERG rescue = compounds protecting human hERG from proarrhythmic drug block; Q12809; CHO-hERG, FluxOR thallium flux, dofetilide IC70 present; activation (rescue from dofetilide block), less the hit threshold, % at 10 µM; 310,000 compounds, 0.51% hits; AID 1511;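 active = activation above the mean of controls blocked by dofetilide plus 5 SD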;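 note: thallium influx through hERG after potassium depolarization seen as dye fluorescence rise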
KCNK3 inh = human KCNK3 channel inhibition, primary screen; B-score at 10 µM; O14649; CHO-KCNK3 thallium flux, FluxOR fluorescence; active compounds read low; 340,000 compounds, 0.84% hits;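 active = B-score under library mean minus 4 SD, starting fluorescence ratio at most library mean plus 5 SD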;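 note: more negative B-score means stronger inhibition of thallium flux through KCNK3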
KCNQ1 act = human KCNQ1 channel potentiation or activation | 310,000 compounds, 0.35% hits | P51787 | B-score at 10 µM | CHO-K1 KCNQ1, thallium flux FluxOR fluorescence; active compounds read high;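 active = fluorescence ratio B-score, a plate-corrected score, at least three library SD, with initial intensity B-score within 5 SD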
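Doses: Single concentration per compound, DMSO matched to controls | Test system: KCNQ1-transfected CHO-K1 cells | Timing: 90 min dye loading and 20 min compound exposure, both at room temperature | Measured by: Kinetic FluxOR thallium fluorescence, 10-s 1-Hz baseline, 110-s post-stimulus read | Medium: Assay buffer with matched DMSO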
KCNK9 block = blocks the human KCNK9 two-pore domain potassium channel. HEK293 KCNK9, FluxOR thallium flux fluorescence; active compounds read low. AID 488922. Q9NPC2. 310,000 compounds, 1.2% hits. B-score at 10 µM;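 active = ratio B-score over 3 SD below the library mean, with starting fluorescence within 5 SD of its mean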;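 note: negative B-score means less thallium flux so channel inhibition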
KCNK9 inh conf = confirmation of human KCNK9 potassium channel inhibitors; shares compounds with KCNK9 block; HEK293 KCNK9 cells, FluxOR thallium flux fluorescence; inhibition, % at 10 µM; 4,900 compounds, 43% hits; AID 492992;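 active = thallium signal inhibited by more than 5 SD of the compound-free buffer control wells, on both duplicate plates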
Kir21 sel = mouse Kir2.1 off-target activity of KCNK9 modulators; shares compounds with KCNK9 block; Kir2.1 cells, FluxOR thallium flux fluorescence; 4,900 compounds, 4% hits; AID 492993; inhibition, % at 10 µM;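 active = thallium signal drop more than 5 SD beyond the mean of the no-compound control wells, seen in both duplicate plates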;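 note: signal is fluorescence rise after thallium addition divided by baseline fluorescence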
HEK293 Tl ctr = second counter-screen for KCNK9 modulators: effect in non-induced cells | inhibition, % at 10 µM | 4,900 compounds, 40% hits | shares compounds with KCNK9 block | non-induced KCNK9-HEK293, FluxOR thallium flux | AID 492997;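 active = thallium signal drop beyond 5 SD of the untreated control mean, on both duplicate plates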
A number is an active result.

What do the screens show for `COc1ccc(C(=O)Nc2sc(C)c(C)c2CN2CC(C)OC(C)C2)cc1` (configuration not stated)?
KCNQ1 inh: inactive; Kir21 block: inactive; hERG rescue: inactive; KCNK3 inh: inactive; KCNQ1 act: inactive; KCNK9 block: inactive

Results for CN(C)CCn1c(=O)n(Cc2ccco2)c(=O)c2c3c(sc21)CCCCC3 ?
KCNQ1 inh: inactive; Kir21 block: inactive; hERG rescue: inactive; KCNK3 inh: inactive; KCNQ1 act: inactive; KCNK9 block: inactive; KCNK9 inh conf: inactive; Kir21 sel: inactive; HEK293 Tl ctr: inactive

What do the screens show for `O=C(NN1C(=O)C2C(c3ccccc3)C=CC(c3ccccc3)C2C1=O)c1cccc(Br)c1` (configuration not stated)?
KCNQ1 inh: inactive; Kir21 block: inactive; hERG rescue: 11.0; KCNK3 inh: inactive; KCNQ1 act: inactive; KCNK9 block: -11.7; KCNK9 inh conf: 62.5%; Kir21 sel: inactive; HEK293 Tl ctr: 37.0%

What do the screens show for `CC1CC(C)(C)N(C(=O)CN2CCN(C)CC2)c2ccccc21` (configuration not stated)?
KCNQ1 inh: inactive; Kir21 block: inactive; hERG rescue: inactive; KCNK3 inh: inactive; KCNQ1 act: inactive; KCNK9 block: inactive

How did Cc1ccc(Cl)cc1Nc1nc(-c2sc(NC(=O)C(C)(C)C)nc2C)cs1 do in these assays?
KCNQ1 inh: inactive; Kir21 block: inactive; hERG rescue: inactive; KCNK3 inh: inactive; KCNQ1 act: inactive; KCNK9 block: -13; KCNK9 inh conf: 56%; Kir21 sel: inactive; HEK293 Tl ctr: inactive

Results for Cc1ccc(NC(=O)COC(=O)c2csc3c2CCC(C)C3)cc1S(=O)(=O)N1CCCCC1 (configuration not stated) ?
KCNQ1 inh: inactive; Kir21 block: inactive; hERG rescue: inactive; KCNK3 inh: inactive; KCNQ1 act: inactive; KCNK9 block: -9.2; KCNK9 inh conf: 32%; Kir21 sel: inactive; HEK293 Tl ctr: inactive

What do the screens show for `O=S(=O)(c1ccc(F)c(F)c1)N1CCN(CCc2ccccc2)CC1`?
KCNQ1 inh: inactive; Kir21 block: inactive; hERG rescue: inactive; KCNK3 inh: inactive; KCNQ1 act: inactive; KCNK9 block: inactive; KCNK9 inh conf: inactive; Kir21 sel: inactive; HEK293 Tl ctr: inactive

What do the screens show for `Cc1cccc(-c2c(O)cc(=O)[nH]c2Cl)c1`?
KCNQ1 inh: inactive; Kir21 block: inactive; hERG rescue: inactive; KCNK3 inh: inactive; KCNQ1 act: inactive; KCNK9 block: inactive

Results for Cc1ccc(SCCN2CCN(Cc3ccccc3)CC2)cc1 ?
KCNQ1 inh: inactive; Kir21 block: inactive; hERG rescue: inactive; KCNK3 inh: inactive; KCNQ1 act: inactive; KCNK9 block: inactive; KCNK9 inh conf: inactive; Kir21 sel: inactive; HEK293 Tl ctr: inactive

What do the screens show for `CCN(CC)CCOc1ccc(/C(=C(\Cl)c2ccccc2)c2ccccc2)cc1`?
KCNQ1 inh: 11; Kir21 block: inactive; hERG rescue: inactive; KCNK3 inh: inactive; KCNQ1 act: inactive; KCNK9 block: inactive; KCNK9 inh conf: inactive; Kir21 sel: inactive; HEK293 Tl ctr: inactive

What do the screens show for `COc1ccc(C2Nc3ccccc3C(=O)N2Cc2ccco2)cc1COc1ccc(F)cc1` (configuration not stated)?
KCNQ1 inh: inactive; Kir21 block: inactive; hERG rescue: inactive; KCNK3 inh: inactive; KCNQ1 act: inactive; KCNK9 block: -9.01; KCNK9 inh conf: 35.0%; Kir21 sel: inactive; HEK293 Tl ctr: 36.0%

How did CCC(NC(=O)c1cccc(Cn2nc(C)c([N+](=O)[O-])c2C)c1)c1ccc(C(C)C)cc1 (configuration not stated) do in these assays?
KCNQ1 inh: inactive; Kir21 block: inactive; hERG rescue: inactive; KCNK3 inh: inactive; KCNQ1 act: inactive; KCNK9 block: inactive; KCNK9 inh conf: inactive; Kir21 sel: inactive; HEK293 Tl ctr: inactive

What do the screens show for `COc1ccc(NC(=O)CSCC(=O)Nc2cc(Cl)ccc2N2CCOCC2)cc1`?
KCNQ1 inh: inactive; Kir21 block: inactive; hERG rescue: inactive; KCNK3 inh: inactive; KCNQ1 act: inactive; KCNK9 block: inactive

Results for CC1Nc2ncnc(N3CCc4ccccc4C3)c2N(Cc2ccc(Br)cc2)C1=O (configuration not stated) ?
KCNQ1 inh: inactive; Kir21 block: inactive; hERG rescue: inactive; KCNK3 inh: inactive; KCNQ1 act: inactive; KCNK9 block: -11; KCNK9 inh conf: 31%; Kir21 sel: inactive; HEK293 Tl ctr: 30%

How did O=C(CSc1nnnn1Cc1ccccc1)Nc1ccccc1 do in these assays?
KCNQ1 inh: inactive; Kir21 block: inactive; hERG rescue: inactive; KCNK3 inh: inactive; KCNQ1 act: inactive; KCNK9 block: inactive

Results for COc1cc(-c2c(C#N)c(N)nc(SCc3ccncc3)c2C#N)cc(OC)c1OC ?
KCNQ1 inh: inactive; Kir21 block: inactive; hERG rescue: inactive; KCNK3 inh: inactive; KCNQ1 act: inactive; KCNK9 block: -10.1; KCNK9 inh conf: inactive; Kir21 sel: inactive; HEK293 Tl ctr: 27.0%

Results for C=CCN(C)CC/C=C1\c2ccccc2CSc2ccccc21 ?
KCNQ1 inh: inactive; Kir21 block: inactive; hERG rescue: inactive; KCNK3 inh: inactive; KCNQ1 act: inactive; KCNK9 block: inactive; KCNK9 inh conf: inactive; Kir21 sel: inactive; HEK293 Tl ctr: inactive

What do the screens show for `Cc1ccc(OCCOC(=O)C2CCN(S(=O)(=O)c3ccc(C)c(C)c3)CC2)cc1`?
KCNQ1 inh: inactive; Kir21 block: inactive; hERG rescue: inactive; KCNK3 inh: inactive; KCNQ1 act: inactive; KCNK9 block: inactive; KCNK9 inh conf: inactive; Kir21 sel: inactive; HEK293 Tl ctr: inactive

What do the screens show for `O=C(CCNc1ccc(Cc2ccncc2)cc1)c1cccc([N+](=O)[O-])c1`?
KCNQ1 inh: inactive; Kir21 block: inactive; hERG rescue: inactive; KCNK3 inh: inactive; KCNQ1 act: inactive; KCNK9 block: inactive

How did CCN(CC)S(=O)(=O)c1cc(C(=O)N2CCc3ccccc32)ccc1Cl do in these assays?
KCNQ1 inh: inactive; Kir21 block: inactive; hERG rescue: inactive; KCNK3 inh: inactive; KCNQ1 act: inactive; KCNK9 block: inactive; KCNK9 inh conf: inactive; Kir21 sel: inactive; HEK293 Tl ctr: inactive

Results for O=C(Nc1ccc(OC(F)F)c(Cl)c1)C(c1ccccc1)c1ccccc1 ?
KCNQ1 inh: inactive; Kir21 block: inactive; hERG rescue: inactive; KCNK3 inh: inactive; KCNQ1 act: inactive; KCNK9 block: -10; KCNK9 inh conf: 25%; Kir21 sel: inactive; HEK293 Tl ctr: 41%

How did Cc1cc(C)nc(NS(=O)(=O)c2ccccc2)n1 do in these assays?
KCNQ1 inh: inactive; Kir21 block: inactive; hERG rescue: inactive; KCNK3 inh: inactive; KCNQ1 act: inactive; KCNK9 block: inactive

Results for CCN1CCN(CNC(=O)c2cnccn2)CC1 ?
KCNQ1 inh: inactive; Kir21 block: inactive; hERG rescue: inactive; KCNK3 inh: inactive; KCNQ1 act: inactive; KCNK9 block: inactive

How did O=c1c2c3c(sc2n(CCN2CCCC2)c(=O)n1Cc1ccco1)CCCCC3 do in these assays?
KCNQ1 inh: inactive; Kir21 block: inactive; hERG rescue: inactive; KCNK3 inh: inactive; KCNQ1 act: inactive; KCNK9 block: inactive
